Screening data as filed in PubChem BioAssay.
A selection: hits, their analogues and other compounds. The true share with any hit is near 3.7%.
Cl transport mod: KCC2 cotransporter modulators, thallium flux, primary screen, cell-based, HEK293 KCC2, FluoZin-2 fluorescence, MLSMR. B-score of Tl+ flux slope (higher = more flux/activation; lower = inhibition) at 10 µM. hit rate 2.2% among 190,000. Solute carrier family 12 member 5 (Homo sapiens), Q9H2X9. KCC2 cells, thallium flux FluoZin-2 fluorescence;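 active means thallium flux slope and its plate-corrected score both differing from the plate sample mean at a set confidence after two filtering rounds, in either direction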;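 further: slope of fluorescence scaled to starting intensity during 10 to 20 s after thallium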
PKD1 kinase inh: inhibitors of human PKD1 kinase, biochemical, fluorescence polarization; Serine/threonine-protein kinase D1 (Homo sapiens), Q15139; PKD1 kinase fluorescence polarization assay; inhibition, % (no concentration beside the values); hit rate 0.056% among 200,000; AID 797, 2007; in the data active means inhibition above about 50%
Target sequence (Q15139 whole entry, looked up): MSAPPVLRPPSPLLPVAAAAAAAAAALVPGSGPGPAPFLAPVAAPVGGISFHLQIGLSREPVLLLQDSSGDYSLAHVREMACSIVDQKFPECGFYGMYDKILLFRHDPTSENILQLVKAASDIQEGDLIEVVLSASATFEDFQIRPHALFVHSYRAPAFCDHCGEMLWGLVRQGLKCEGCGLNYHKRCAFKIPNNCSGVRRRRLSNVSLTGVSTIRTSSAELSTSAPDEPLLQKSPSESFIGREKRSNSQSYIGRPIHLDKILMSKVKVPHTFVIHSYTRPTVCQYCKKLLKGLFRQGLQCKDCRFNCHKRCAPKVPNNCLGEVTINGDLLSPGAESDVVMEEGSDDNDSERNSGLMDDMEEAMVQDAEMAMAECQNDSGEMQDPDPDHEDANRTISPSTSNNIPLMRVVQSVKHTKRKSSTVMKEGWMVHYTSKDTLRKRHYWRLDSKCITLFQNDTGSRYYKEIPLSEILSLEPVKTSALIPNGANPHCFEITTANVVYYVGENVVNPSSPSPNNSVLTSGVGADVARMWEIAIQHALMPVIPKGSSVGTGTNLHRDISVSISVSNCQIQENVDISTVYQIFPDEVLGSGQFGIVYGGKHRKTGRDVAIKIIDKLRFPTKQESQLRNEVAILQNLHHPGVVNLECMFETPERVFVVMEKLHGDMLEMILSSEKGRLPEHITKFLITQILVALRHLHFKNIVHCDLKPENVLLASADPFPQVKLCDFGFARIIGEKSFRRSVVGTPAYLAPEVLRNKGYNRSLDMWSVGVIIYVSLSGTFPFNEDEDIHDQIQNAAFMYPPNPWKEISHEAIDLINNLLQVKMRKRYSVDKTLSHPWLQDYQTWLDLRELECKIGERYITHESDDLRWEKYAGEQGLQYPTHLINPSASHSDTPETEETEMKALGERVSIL
Mdm2 ligase inh: MDM2-luciferase reporter signal enhancers, primary screen, MDM2 E3 ligase inhibitor project, cell-based, luminescence, 1536-well | cell-based MDM2 ubiquitination luciferase reporter, 2 h; 0 = plate control, 100 = twice control, blank-subtracted | signal enhancement, % at 5 µM | hit rate 0.11% among 210,000 | AID 1230, 2008;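 active means signal enhancement of 30% or more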;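 further: luminescence tracks abundance of the self-degrading MDM2-luciferase fusion protein; higher signal means inhibition of MDM2 E3 ligase activity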
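test system = mammalian cells stably expressing self-ubiquitinating, self-degrading MDM2 E3–luciferase fusion | quantity = 2000 cells/well | incubation = cell settling 4 h, compound treatment 2 h, both 37 °C | signal = luminescence with SteadyLite reagent, 15 min at room temperature | evaluation = % enhancement relative to plate controls after blank subtraction | benchmarks = plate controls and plate blanks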
ROMK mod: ROMK potassium channel modulators, primary screen, cell-based, thallium flux, MLSMR library | Tet-inducible ROMK, thallium flux fluorescence; actives lie on both sides | hit rate 2% among 130,000 | AID 1918, 2009 | ATP-sensitive inward rectifier potassium channel 1 (Homo sapiens), P48048 | B-score at 10 µM;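 active means signal ratio slope over the read window, or its plate-corrected B-score, at least 3 SD from the plate mean, either direction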;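 further: B-score of the F/F0 ratio slope over 7 to 12 s after thallium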
Arbovirus inh: antivirals against arbovirus infection, primary screen, cell-based, full library, 10K replicate subset; AID 1251, 2008; hit rate 0.37% among 200,000; arbovirus infection cell-based antiviral screen; inhibition, % at 10 µM; in the data active means inhibition above about 30%
Calpain2 inh: inhibitors of pig calpain II, primary screen, biochemical, fluorogenic peptide substrate, 1536-well | hit rate 0.37% among 220,000 | AID 1236, 2008 | inhibition, % at 16 µM | purified calpain II, 30 min;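 active means inhibition above about 50%, limit read from the data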
KCC2 secondary: KCC2 modulators in sodium-free buffer, confirmation, cell-based, HEK293 KCC2, thallium flux, secondary assay; hit rate 15% among 3,700; normalised thallium flux (F/F0 slope) at 10 µM; shares compounds with Cl transport mod; FluoZin2 fluorescence; active compounds read high;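 active means thallium flux slope above the same plate's solvent-only control mean plus 3 SD; inconclusive means the two replicate wells disagree; inactive means no significant difference from solvent-only control wells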
KCC2 bumet counter: thallium flux persisting under bumetanide in KCC2 cells, confirmation, counter-screen for KCC2 modulator project, cell-based, HEK293 KCC2, FluoZin2, secondary assay 3; shares compounds with Cl transport mod; AID 1714, 2009; HEK293-KCC2 + bumetanide/ouabain; active compounds read high; hit rate 49% among 3,700; normalized thallium flux at 10 µM;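 active means thallium entry rate above the same plate's blocked-transporter control wells by more than 3 SD; inconclusive means the two repeat wells disagree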;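 further: raw slope of fluorescence over initial fluorescence between 10 and 20 s after thallium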
KCC2 secondary2: KCC2 modulators without ouabain present, confirmation, cell-based, HEK293 KCC2, thallium flux, FluoZin2, secondary assay 2; shares compounds with Cl transport mod; thallium flux FluoZin2 fluorescence; actives lie on both sides; F/F0 rise rate, 10–20 s post-thallium; normalized thallium flux at 10 µM; hit rate 23% among 3,700; AID 1715, 2009;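 active means thallium flux slope more than 3 SD above or below the plate's solvent-only control mean, mostly below; inconclusive means the two repeat wells disagreed; inactive means no significant shift from solvent-only controls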;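 further: raw slope with 0.1% DMSO as baseline and bumetanide as block control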
HEK counter1: thallium flux modulation in parental HEK cells, confirmation, counter-screen for KCC2 modulator project, cell-based, counterscreen 1 | shares compounds with Cl transport mod | HEK293 parental cells, thallium flux FluoZin2, ouabain; baseline-ratio fluorescence slope, 10–20 s after thallium | thallium flux rate (normalised fluorescence) at 10 µM | hit rate 46% among 3,700 | AID 1716, 2009;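 active means thallium flux rate significantly above the same plate's solvent-only control wells, beyond their mean plus 3 SD; inconclusive means the two replicate wells gave conflicting results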
KCC2 retest ouab: KCC2 inhibitors and activators, ouabain retest, confirmation, HEK-KCC2 cells; raw Tl+ flux slope (below DMSO = inhibition, above = activation) at 10 µM; shares compounds with Cl transport mod; HEK293-KCC2, thallium flux FluoZin2 fluorescence; bidirectional: low = inhibitor, high = activator; hit rate 48% among 3,700;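 active means thallium flux slope beyond 3 SD from same-plate DMSO control mean in most replicates, usually higher, sometimes lower; inconclusive means repeat tests gave conflicting results; inactive means no significant difference from controls in most replicates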;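 further: slope of initial-normalized fluorescence between seconds 10 and 20 after thallium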
HEK counter2: native HEK Tl+ uptake effects, second counter-screen – HEK cells, counterscreen 2, counter-screen for KCC2 modulator project, confirmation; shares compounds with Cl transport mod; HEK293 parental, thallium flux FluoZin-2 fluorescence slope; thallium flux slope at 10 µM; hit rate 33% among 3,700; AID 1718, 2009;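 active means thallium flux slope above the same plate's solvent-control mean plus 3 SD in both duplicate wells; inconclusive means duplicate wells that disagreed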;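 further: run without ouabain in cells lacking the KCC2 cotransporter; slope of fluorescence scaled to its starting value between 10 and 20 s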
Active calls of the source: *.

`O=C(C1CC=CCC1)N1CCC(CO)(Cc2ccc(Cl)cc2)CC1` (stereo unspecified) gave PKD1 kinase inh -4, Mdm2 ligase inh -6, ROMK mod 0.43, Arbovirus inh 4 and Calpain2 inh 8.
Screening CCCn1c(SCC#N)nc2c(c1=O)C1(CCCC1)Cc1ccccc1-2 returned PKD1 kinase inh 0, Mdm2 ligase inh -11, ROMK mod -0.31, Arbovirus inh -8 and Calpain2 inh 25.
Cc1ccc(C(=O)CCNc2ccc(Cl)cc2)o1 was read as PKD1 kinase inh -3, Mdm2 ligase inh -4, ROMK mod 1.6, Arbovirus inh -2 and Calpain2 inh -10.
For CC(Sc1nnnn1C)C(=O)Nc1ccc2c(c1)OCCO2 (stereo unspecified) the results were Cl transport mod 0.3, PKD1 kinase inh -3, Mdm2 ligase inh -16, ROMK mod -0.11, Arbovirus inh 2 and Calpain2 inh -19.
Screening C/C(=N/NC(=O)c1ccccn1)c1ccco1 returned Cl transport mod 0.013, PKD1 kinase inh -11, Mdm2 ligase inh -48, Arbovirus inh -6 and Calpain2 inh 7.
Screening O=[N+]([O-])c1ccc(CSc2nnc(SCc3ccccc3)s2)cc1 returned Cl transport mod -5.4*, PKD1 kinase inh 9, Mdm2 ligase inh -9, Arbovirus inh 8, Calpain2 inh 25, KCC2 secondary 0.0066, KCC2 bumet counter 0.0048, KCC2 secondary2 0.024*, HEK counter1 0.0069, KCC2 retest ouab 0.014* and HEK counter2 0.0093.
Screening N[C@@H](CO)c1nnc([C@H](CCC(=O)O)NC(=O)C2CCNCC2)o1 returned Cl transport mod -0.26, PKD1 kinase inh 6, Arbovirus inh 6 and Calpain2 inh 20.
`Cc1cc(NS(=O)(=O)c2ccc(NC(=O)c3cc4cc(Br)ccc4oc3=O)cc2)no1` gave Cl transport mod -1.5, PKD1 kinase inh 2, Mdm2 ligase inh 10, ROMK mod -1.2, Arbovirus inh -1 and Calpain2 inh -61.
CCn1c(SCC(=O)N(Cc2ccccc2)C2CCS(=O)(=O)C2)nc2ccccc2c1=O (stereo unspecified) was read as PKD1 kinase inh -8, Mdm2 ligase inh -7, Arbovirus inh -2, Calpain2 inh 26, KCC2 secondary 0.0075, KCC2 bumet counter 0.012*, KCC2 secondary2 0.03, HEK counter1 0.011*, KCC2 retest ouab inconclusive and HEK counter2 0.013*.
`CC(C)C(CCNC(=O)CC(Cc1ccccc1)c1ccco1)c1ccco1` (stereo unspecified) gave Cl transport mod -4.5*, PKD1 kinase inh -11, Mdm2 ligase inh -4, Arbovirus inh -10, Calpain2 inh -59, KCC2 secondary inconclusive, KCC2 bumet counter 0.005, KCC2 secondary2 inconclusive, HEK counter1 inconclusive, KCC2 retest ouab 0.016* and HEK counter2 0.0095.
`CN(Cc1ccccc1)c1oc(COc2ccccc2F)nc1C#N` gave PKD1 kinase inh -9, Mdm2 ligase inh -9, Arbovirus inh 12, Calpain2 inh 15, KCC2 secondary 0.0083, KCC2 bumet counter 0.0049, KCC2 secondary2 0.032, HEK counter1 0.0067, KCC2 retest ouab inconclusive and HEK counter2 0.011.
Screening CCOc1ccc(C(C(=O)NC2CCCC2)N(CCCO)C(=O)c2ccc(-c3ccccc3)[nH]2)cc1 (stereo unspecified) returned Cl transport mod -5.7*, PKD1 kinase inh -3, Mdm2 ligase inh -12, ROMK mod -0.63, Arbovirus inh -27, Calpain2 inh -20, KCC2 secondary 0.0087, KCC2 bumet counter 0.0053, KCC2 secondary2 inconclusive, HEK counter1 0.0038, KCC2 retest ouab 0.017* and HEK counter2 0.011.
For COC(=O)c1cc(OC)c(OC)cc1NC(=S)N1CCCCC1 the results were Cl transport mod -3.9*, PKD1 kinase inh -3, Mdm2 ligase inh 6, Arbovirus inh 10, Calpain2 inh 30, KCC2 secondary 0.0062, KCC2 bumet counter 0.005, KCC2 secondary2 0.031, HEK counter1 0.0074, KCC2 retest ouab 0.02 and HEK counter2 0.011.
`NC(=S)N/N=C/c1ccc(-c2ccccc2)o1` gave Cl transport mod 1.7, PKD1 kinase inh -5, Mdm2 ligase inh -1, ROMK mod -0.41, Arbovirus inh -6 and Calpain2 inh -4.
For C/C(=N\Nc1ccc2nncn2n1)c1ccc(Br)s1 the results were Cl transport mod -0.18, Mdm2 ligase inh -8, ROMK mod 0.028 and Calpain2 inh -14.
Screening CCCC(=O)Nc1cc(C)c(NC(=O)C23CC4CC(CC(C4)C2)C3)cn1 returned PKD1 kinase inh 0, Mdm2 ligase inh 0, ROMK mod 0.56, Arbovirus inh 9 and Calpain2 inh 11.
